Assay outcomes as filed in PubChem BioAssay.
Most compounds without a hit are left out; they make up all but 2.6% or so of the library.
HTRA1 inh – blocks human HTRA1 serine peptidase; Q92743; recombinant HTRA1, FP-rhodamine activity-based probe, fluorescence polarization; inhibition, % at 5.96 µM; 340,000 tested, 0.5% active; in the data active means inhibition above about 36%;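 further: 0% = enzyme with DMSO and 100% = wells lacking enzyme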
mABHD4 FP – ABHD4 (mouse) inhibition, primary FP screen; Q8VD66; purified mABHD4, FP-Rh probe fluorescence polarization; inhibition, % at 8.92 µM; 370,000 tested, 0.54% active; AID 720543;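 active means inhibition exceeding the mean over every tested compound plus 3 SD, cut at about 30% in these data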;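 further: 0% = plate median of compound wells and 100% = S159A mutant with DMSO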
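Test system: mABHD4 protein | Buffer or medium: HEPES pH 7.0 buffer, 150 mM NaCl, 0.01% Pluronic F-127 | Probe or stimulus: FP-Rh fluorescent activity-based probe, added after compound pre-incubation | Timing: Pre-incubation 45 min, probe exposure 60 min, at 25 °C | Technique: Fluorescence polarization, excitation 525 nm, emission 598 nm, BODIPY TMR filters | Repeats: Single well per compound (singlicate)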
PRMT1 inh – blocks human protein arginine methyltransferase 1 | Q99873 | recombinant PRMT1, activity-based probe fluorescence polarization | inhibition, % at 2.79 µM | 370,000 tested, 1.3% active;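 active means inhibition above about 21% made by adding two undisclosed values, limit read from the data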
TCR-CD3 inh – inhibitors of human TCR-CD3 interaction | TAMRA-labeled TCR probe fluorescence, biochemical | inhibition, % at 9.4 µM | 360,000 tested, 0.37% active | AID 651800;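 further: recombinant mutant TCR 2C K166C tagged with TAMRA read by polarization; 0% = receptor in buffer alone and 100% = receptor with positive control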
SIAE inh – human SIAE inhibition, primary screen; Q9HAT2; SIAE FP-Rh probe binding, fluorescence polarization; inhibition, % at 9.66 µM; 370,000 tested, 0.69% active; AID 1053197;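 active means inhibition above a cutoff: mean of compounds within the control limits plus 3 SD of those, cut at about 17% in these data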;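 further: 0% = plate median of compound wells and 100% = probe without SIAE protein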
Target sequence (Q9HAT2 whole entry, looked up): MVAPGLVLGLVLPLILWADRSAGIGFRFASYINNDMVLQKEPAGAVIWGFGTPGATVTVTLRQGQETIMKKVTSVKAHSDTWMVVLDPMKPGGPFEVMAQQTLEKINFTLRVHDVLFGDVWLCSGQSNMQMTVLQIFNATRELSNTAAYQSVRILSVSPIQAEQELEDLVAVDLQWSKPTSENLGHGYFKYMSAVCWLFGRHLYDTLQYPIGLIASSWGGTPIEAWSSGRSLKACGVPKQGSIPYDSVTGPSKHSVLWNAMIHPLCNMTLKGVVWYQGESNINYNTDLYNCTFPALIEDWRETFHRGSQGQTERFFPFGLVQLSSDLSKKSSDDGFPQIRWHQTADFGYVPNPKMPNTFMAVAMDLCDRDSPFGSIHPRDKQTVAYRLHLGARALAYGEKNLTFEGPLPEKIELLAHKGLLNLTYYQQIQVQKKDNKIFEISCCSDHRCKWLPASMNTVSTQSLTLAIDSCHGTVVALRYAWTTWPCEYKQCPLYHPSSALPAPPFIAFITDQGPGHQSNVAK
HTRA1 inh conf – confirmation of human HTRA1 inhibitors; recombinant HTRA1, FP-rhodamine activity-based probe, fluorescence polarization; AID 540248; 1,600 tested, 66% active; inhibition, % at 5.96 µM; shares compounds with HTRA1 inh;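 active means mean inhibition over three repeats above a set limit taken from the earlier primary screen, cut at about 37% in these data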;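 further: 0% = HTRA1 with DMSO and 100% = wells lacking HTRA1; inhibitors block probe binding so polarization drops and inhibition rises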
BSA probe FL – BSA probe counter-screen for TCR-CD3 inhibitors. TAMRA-labeled BSA probe fluorescence counterscreen. 1,200 tested, 10% active. shares compounds with TCR-CD3 inh. inhibition, % at 9.4 µM; in the data active means inhibition above about 23%;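 further: 0% = buffer low control and 100% = reference high control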
TCR-CD3 inh conf – confirmation of human TCR-CD3 interaction inhibitors | shares compounds with TCR-CD3 inh | TAMRA-labeled TCR probe fluorescence binding assay | inhibition, % at 9.4 µM | 1,200 tested, 48% active
PRMT1 confirm – confirmation of human PRMT1 inhibitors | 3,300 tested, 42% active | recombinant His-PRMT1, activity-based probe fluorescence polarization | shares compounds with PRMT1 inh | inhibition, % at 2.79 µM;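 active means mean inhibition across replicates above the hit cutoff derived for the earlier primary screen, cut at about 22% in these data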
mABHD4 conf – confirmation of mouse ABHD4 inhibitors. shares compounds with mABHD4 FP. purified mABHD4, FP-Rh probe fluorescence polarization. inhibition, % at 8.92 µM. 1,800 tested, 55% active;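 active means mean inhibition across replicates above the hit cutoff set in the primary screen, cut at about 30% in these data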;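 further: 0% = wild-type ABHD4 with DMSO and 100% = catalytically dead S159A mutant with DMSO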
SIAE inh conf – confirmation of human SIAE inhibitors; shares compounds with SIAE inh; SIAE FP-Rh activity-based probe, fluorescence polarization; inhibition, % at 9.66 µM; 2,300 tested, 13% active; AID 1117263;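 active means mean inhibition of the replicates above the hit cutoff set in the primary screen, cut at about 17% in these data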;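 further: 0% = SIAE with DMSO and probe and 100% = probe without SIAE; inhibitors lower polarization as more probe stays unbound to SIAE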
Active calls of the source: *. Unless noted, no stated cut-off is given here; in the data, active means inhibition above about 19%; inactive means the rest.

What do the screens show for `COc1ccc(/C=N\NC(=O)c2cc(O)c(O)c(O)c2)cc1CN1CCN(c2ccc(F)cc2)CC1`?
HTRA1 inh: 83*; mABHD4 FP: 29; PRMT1 inh: 7; TCR-CD3 inh: 23*; SIAE inh: 30*; HTRA1 inh conf: 78*; BSA probe FL: -8; TCR-CD3 inh conf: 23*; SIAE inh conf: -7

What do the screens show for `Cc1ccc(/C=[N+](\[O-])c2ccc(N(C)C)cc2)c2nsnc12`?
HTRA1 inh: 38*; mABHD4 FP: 30*; PRMT1 inh: 3; TCR-CD3 inh: 8; SIAE inh: 9; HTRA1 inh conf: 20; mABHD4 conf: -8

What do the screens show for `COc1ccc(C(=O)OCC(=O)c2c(N)n(C)c(=O)n(C)c2=O)cc1OC`?
HTRA1 inh: 3; mABHD4 FP: 4; PRMT1 inh: 3; TCR-CD3 inh: 13; SIAE inh: -1

How did COc1ccccc1Nc1ccc2c(O)cc(S(=O)(=O)O)cc2c1 do in these assays?
HTRA1 inh: 69*; mABHD4 FP: 86*; PRMT1 inh: 37*; TCR-CD3 inh: 40*; SIAE inh: 28*; HTRA1 inh conf: 53*; SIAE inh conf: 53*

How did CNc1ccc(Br)cc(C(=O)/C=C/c2ccc(OC)cc2OC)c1=O do in these assays?
HTRA1 inh: 50*; mABHD4 FP: 36*; PRMT1 inh: 14; TCR-CD3 inh: 19*; SIAE inh: 21*; HTRA1 inh conf: 17; BSA probe FL: -5; TCR-CD3 inh conf: 8; mABHD4 conf: 30*; SIAE inh conf: 7

How did COc1ccc2ccccc2c1C(O)c1nccn1C (stereo unspecified) do in these assays?
HTRA1 inh: 39*; mABHD4 FP: 40*; PRMT1 inh: 85*; TCR-CD3 inh: 79*; SIAE inh: 57*; HTRA1 inh conf: 25; BSA probe FL: 6; TCR-CD3 inh conf: 3; mABHD4 conf: 88*; SIAE inh conf: 43*

How did Cc1ccc(S(=O)(=O)N(C(=O)c2ccncc2)c2ccc(OC(=O)c3ccncc3)c3ccccc23)c(C)c1 do in these assays?
HTRA1 inh: 2

Results for S=C(Nc1ccc(Nc2ccccc2)cc1)Nc1ccccn1 ?
HTRA1 inh: 38*; mABHD4 FP: 6; PRMT1 inh: 23*; TCR-CD3 inh: 0; SIAE inh: 32*; HTRA1 inh conf: 40*; SIAE inh conf: 3

Results for C/C(=N/Nc1ccc([N+](=O)[O-])cc1)c1c[nH]c2ccccc12 ?
HTRA1 inh: 46*; mABHD4 FP: 27; PRMT1 inh: 7; TCR-CD3 inh: -11; SIAE inh: 34*; HTRA1 inh conf: 81*; SIAE inh conf: -6

Results for O=C1CSC(=S)N1/N=C/c1cc(Br)c(O)c(Br)c1 ?
HTRA1 inh: -99

Results for O=C(N/N=C/c1cc(Cl)c(O)c(Cl)c1)c1cc2c(ccc3ccccc32)o1 ?
HTRA1 inh: 46*; mABHD4 FP: 29; PRMT1 inh: 4; TCR-CD3 inh: 12; SIAE inh: 55*; HTRA1 inh conf: 50*; SIAE inh conf: 41*

Results for COc1ccc(CN2CCNC(=O)C2CC(=O)NCCc2nc(C)c(C)s2)cc1C (stereo unspecified) ?
HTRA1 inh: 6; mABHD4 FP: 5; PRMT1 inh: 1; TCR-CD3 inh: 4; SIAE inh: 6

How did CCCn1cnnc1CNC(=O)[C@H]1O[C@@H](n2ccc(N)nc2=O)[C@H](O)[C@@H]1O do in these assays?
mABHD4 FP: -3; PRMT1 inh: -1; TCR-CD3 inh: 0; SIAE inh: 1

Results for COc1ccc(Br)cc1CNc1ccc(O)cc1 ?
HTRA1 inh: 74*; mABHD4 FP: 65*; PRMT1 inh: 17; TCR-CD3 inh: 31*; SIAE inh: 32*; HTRA1 inh conf: 10; BSA probe FL: 0; TCR-CD3 inh conf: 3; mABHD4 conf: 30*; SIAE inh conf: 11

What do the screens show for `COc1cc(CNc2ccc(O)cc2)cc(Br)c1OCc1ccccc1`?
HTRA1 inh: 57*; mABHD4 FP: 52*; PRMT1 inh: 9; TCR-CD3 inh: 22*; SIAE inh: 26*; HTRA1 inh conf: 16; mABHD4 conf: 12; SIAE inh conf: 5

Results for COc1cccc2c1C(=O)c1c(O)c3c(c(O)c1C2=O)CC(O)(C(C)=O)CC3OC1CC(O)C(O)C(C)O1 (stereo unspecified) ?
HTRA1 inh: 73*; mABHD4 FP: 79*; PRMT1 inh: active; TCR-CD3 inh: 134*; SIAE inh: 68*; HTRA1 inh conf: 74*; BSA probe FL: 180*; TCR-CD3 inh conf: 142*; SIAE inh conf: 55*

Results for Oc1c(Br)cc(Br)cc1/C=N/NC(=S)N[C@H]1CC2C=CC1C2 (stereo partly specified) ?
HTRA1 inh: 57*; mABHD4 FP: 38*; PRMT1 inh: -5; TCR-CD3 inh: 32*; SIAE inh: 24*; HTRA1 inh conf: 63*; BSA probe FL: -12; TCR-CD3 inh conf: 38*; mABHD4 conf: 43*; SIAE inh conf: 24*

Results for CN1C(=O)[C@H](Cc2ccc([N+](=O)[O-])cc2)NC1=S ?
HTRA1 inh: 1; mABHD4 FP: 11; PRMT1 inh: -2; TCR-CD3 inh: 12; SIAE inh: 13

How did Oc1ccc(NCc2ccc(OCc3ccccc3)cc2)cc1 do in these assays?
HTRA1 inh: 47*; mABHD4 FP: 53*; PRMT1 inh: 34*; TCR-CD3 inh: 30*; SIAE inh: 29*; HTRA1 inh conf: 6; PRMT1 confirm: 11; mABHD4 conf: 19; SIAE inh conf: 13

How did CCCCCCSc1cccc(-c2nc3ccc(C)cn3c2NCc2ccccc2)c1 do in these assays?
HTRA1 inh: 0; mABHD4 FP: 26; PRMT1 inh: -1; TCR-CD3 inh: 1; SIAE inh: 5
